Measurements taken from ChEMBL document CHEMBL1131135, “Substituted 4-acylpyrazoles and 4-acylpyrazolones: synthesis and multidrug resistance-modulating activity” (J Med Chem, 1998).

Key:
[1] = target: ATP-dependent translocase ABCB1 (Homo sapiens, UniProt P08183); assay: Compound was tested for inhibition of daunomycin efflux in the resistant human T-lymphoblast cell line CEM vcr1000.; type: functional, cell-based, CCRF-CEM
L5178Y = assay: Compound was tested for inhibition of rhodamine 123 efflux in mdr 1 transfectant L5178Y VMDRI C.06 mouse lymphoma cells; type: functional, cell-based
In short: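 Cells at 1 × 10⁶/mL in RPMI1640 preloaded with rhodamine 123 (final 0.2 μg/mL, 0.53 μmol/L) for 15 min at 37 °C, then resuspended in 37 °C medium with modulator (eight concentrations, 1:2.5 serial dilution, 3 nM–500 μM). Aliquots taken at 0, 30, 60, 90, 120 s into ice-cold verapamil stop solution. Read by flow cytometry, 5000 events. Vmax/Km from exponential fit, parental-line diffusion subtracted. EC50 from dose–response, mean of ≥5 experiments.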

Sequence of ATP-dependent translocase ABCB1 (P08183 whole entry): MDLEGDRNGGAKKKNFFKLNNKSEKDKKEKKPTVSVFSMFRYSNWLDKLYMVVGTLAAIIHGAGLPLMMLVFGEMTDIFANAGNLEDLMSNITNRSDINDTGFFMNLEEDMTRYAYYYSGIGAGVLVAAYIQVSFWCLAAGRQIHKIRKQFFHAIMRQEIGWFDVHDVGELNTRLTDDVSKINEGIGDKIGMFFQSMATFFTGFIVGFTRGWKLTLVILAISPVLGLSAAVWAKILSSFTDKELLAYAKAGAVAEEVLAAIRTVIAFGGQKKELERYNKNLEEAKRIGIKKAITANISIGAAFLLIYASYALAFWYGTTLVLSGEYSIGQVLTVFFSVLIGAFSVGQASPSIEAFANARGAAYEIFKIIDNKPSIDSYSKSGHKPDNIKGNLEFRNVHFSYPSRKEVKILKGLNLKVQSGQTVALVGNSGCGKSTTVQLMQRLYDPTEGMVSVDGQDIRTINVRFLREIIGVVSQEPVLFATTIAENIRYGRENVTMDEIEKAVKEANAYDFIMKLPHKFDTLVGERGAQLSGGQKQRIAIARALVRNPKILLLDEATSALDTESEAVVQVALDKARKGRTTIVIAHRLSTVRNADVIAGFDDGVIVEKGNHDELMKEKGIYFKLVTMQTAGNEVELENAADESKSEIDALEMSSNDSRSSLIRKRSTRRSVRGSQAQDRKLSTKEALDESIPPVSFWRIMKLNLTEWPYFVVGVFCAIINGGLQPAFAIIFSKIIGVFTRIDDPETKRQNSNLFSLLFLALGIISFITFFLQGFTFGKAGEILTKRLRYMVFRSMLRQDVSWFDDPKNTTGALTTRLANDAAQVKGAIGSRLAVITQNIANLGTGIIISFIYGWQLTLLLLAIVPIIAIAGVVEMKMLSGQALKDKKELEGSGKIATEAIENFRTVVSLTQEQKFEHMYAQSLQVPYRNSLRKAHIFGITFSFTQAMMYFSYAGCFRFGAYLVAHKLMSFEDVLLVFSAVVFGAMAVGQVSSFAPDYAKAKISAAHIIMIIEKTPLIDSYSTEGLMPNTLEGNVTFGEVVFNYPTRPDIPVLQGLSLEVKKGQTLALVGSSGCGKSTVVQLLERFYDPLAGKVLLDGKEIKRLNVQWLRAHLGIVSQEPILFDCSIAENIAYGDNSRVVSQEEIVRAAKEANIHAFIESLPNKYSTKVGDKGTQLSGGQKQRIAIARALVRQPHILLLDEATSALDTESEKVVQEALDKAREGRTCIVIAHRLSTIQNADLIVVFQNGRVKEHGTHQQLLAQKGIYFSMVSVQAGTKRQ

EC50 [1]	EC50 (L5178Y)	Compound
28.2 µM	64.5 µM	CCCNCC(O)Cn1c(C)c(C(=O)c2ccccc2)c(=O)n1-c1ccccc1 (centres undefined)
8.38 µM		CCCNc1c(C(=O)CCc2ccccc2)c(C)nn1-c1ccccc1
2.69 µM	4.02 µM	CCCCNCC(O)Cn1c(C)c(C(=O)CCc2ccccc2)c(=O)n1-c1ccccc1 (centres undefined)
83.2 µM	226 µM	Cc1c(C(=O)c2ccccc2)c(=O)n(-c2ccccc2)n1CC(O)CNC(C)C (centres undefined)
123 µM	648 µM	Cc1c(C(=O)c2cccs2)c(=O)n(-c2ccccc2)n1CC(O)CNC(C)C (centres undefined)
24.1 µM		Cc1c(C(=O)c2ccccc2)c(=O)n(C)n1CC(O)CN(C(C)C)C(C)C (centres undefined)
12.6 µM	21.9 µM	Cc1c(C(=O)c2ccccc2)c(=O)n(-c2ccccc2)n1CC(O)CN(C(C)C)C(C)C (centres undefined)
0.21 µM		Cc1ccccc1N1CCN(CC(O)Cn2c(C)c(C(=O)CCc3ccccc3)c(=O)n2-c2ccccc2)CC1 (centres undefined)
1.21 µM		Cc1nn(C)c(OCC(O)CN(C(C)C)C(C)C)c1C(=O)c1ccccc1 (centres undefined)
3.79 µM		CCC/N=C(\CCc1ccccc1)c1c(C)[nH]n(-c2ccccc2)c1=O
273 µM		CCC/N=C(\c1ccccc1)c1c(C)[nH]n(C)c1=O
0.68 µM		CC1=NN(c2ccccc2)C(=O)/C1=C(/c1ccccc1)N1CCN(c2ccccc2C)CC1
0.89 µM	2.43 µM	Cc1ccccc1N1CCN(CC(O)Cn2c(C)c(C(=O)c3ccccc3)c(=O)n2-c2ccccc2)CC1 (centres undefined)
72.4 µM	94.7 µM	Cc1c(C(=O)c2cccs2)c(=O)n(-c2ccccc2)n1CC(O)CNC(C)(C)C (centres undefined)
72.4 µM	174 µM	CCCNCC(O)Cn1c(C)c(C(=O)c2cccs2)c(=O)n1-c1ccccc1 (centres undefined)
11.8 µM	34.2 µM	Cc1c(C(=O)CCc2ccccc2)c(=O)n(-c2ccccc2)n1CC(O)CNC(C)C (centres undefined)
81.3 µM	168 µM	Cc1c(C(=O)c2ccccc2)c(=O)n(-c2ccccc2)n1CC(O)CNC(C)(C)C (centres undefined)
1.06 µM	2.22 µM	Cc1nn(-c2ccccc2)c(OCC(O)CN(C(C)C)C(C)C)c1C(=O)c1ccccc1 (centres undefined)
6.31 µM	15.2 µM	CCCNCC(O)Cn1c(C)c(C(=O)CCc2ccccc2)c(=O)n1-c1ccccc1 (centres undefined)
11 µM		CCCNc1c(C(=O)c2ccccc2)c(C)nn1-c1ccccc1
7.76 µM	17.8 µM	Cc1c(C(=O)CCc2ccccc2)c(=O)n(-c2ccccc2)n1CC(O)CNC(C)(C)C (centres undefined)
